According to ChEMBL document CHEMBL5096242, “Structure-Activity Studies of 1H-Imidazo[4,5-c]quinolin-4-amine Derivatives as A3 Adenosine Receptor Positive Allosteric Modulators” (J Med Chem, 2022):
pIC50, pKi: −log10 of the molar value. In brackets after ≈: the same amount, converted by molar mass.

Key:
D(3) dopamine receptor = D(3) dopamine receptor (Homo sapiens, UniProt P35462); assay: Displacement of [3H]-N-methylspiperone from human D3 receptor expressed in human HEK293T cell membrane incubated for 90 mins by radioligand binding assay
[1] = Stability of the compound in simulated gastric fluid at pH 1 to 2 assessed as compound remaining at 120 mins by LC-MS/MS analysis; details: simulated gi fluid, pH 1, 2 h
[2] = simulated gi fluid, pH 1, 2 h
[3] = target: Sigma intracellular receptor 2 (Homo sapiens, UniProt Q5BJF2); assay: Displacement of [3H]-DTG from human sigma2 receptor expressed in human HEK293T cell membrane incubated for 90 mins by radioligand binding assay
Translocator protein = Translocator protein (Homo sapiens, UniProt P30536); assay: Inhibition of human TPSO receptor expressed in human HEK293T cell membrane incubated for 90 mins by radioligand binding assay
[4] = target: T1, Adenosine receptor A3 (Homo sapiens) (UniProt P0DMS8); assay: Positive allosteric modulator activity in wild type human A3AR opioid receptor stably expressed in human HEK293 cell membrane assessed as increase in CI-IB-MECA induced [35S]GTPGAgammaS binding to receptor at 10 uM preincubated for 1 hrs with CI-IB-MECA further incubated with [35S]GTPGAgammaS for …; type: cell membranes; details: filed as positive allosteric modulator, time 3.0 hrs
T1 sequence (whole entry): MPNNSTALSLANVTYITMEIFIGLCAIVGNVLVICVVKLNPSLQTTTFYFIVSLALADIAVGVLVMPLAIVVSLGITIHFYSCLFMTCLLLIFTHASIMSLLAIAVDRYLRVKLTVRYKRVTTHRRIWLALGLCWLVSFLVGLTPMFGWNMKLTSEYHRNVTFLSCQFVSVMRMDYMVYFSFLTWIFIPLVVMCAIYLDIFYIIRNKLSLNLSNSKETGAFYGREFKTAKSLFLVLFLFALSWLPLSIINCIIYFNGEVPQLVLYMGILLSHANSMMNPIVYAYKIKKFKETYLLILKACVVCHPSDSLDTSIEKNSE

[5] = target: Sodium-dependent dopamine transporter (Homo sapiens, UniProt Q01959); assay: Displacement of [3H]-Win35428 from human DAT receptor expressed in human HEK293T cell membrane incubated for 90 mins by radioligand binding assay
Mu-type opioid receptor = Mu-type opioid receptor (Homo sapiens, UniProt P35372); assay: Displacement of [3H]-DAMGO from human MOR receptor expressed in human HEK293 cell membrane incubated for 90 mins by radioligand binding assay
[6] = Protein binding in human plasma assessed as bound fraction at 10 uM and measured for 5 hrs by LC-MS/MS based dialysis analysis
[7] = Protein binding in mouse plasma assessed as bound fraction at 10 uM and measured for 5 hrs by LC-MS/MS based dialysis analysis
[8] = target: Sigma non-opioid intracellular receptor 1 (Homo sapiens, UniProt Q99720); assay: Displacement of [3H]-LSD from human sigma1 receptor expressed in human HEK293T cell membrane incubated for 90 mins by radioligand binding assay
[9] = Stability in rat plasma assessed as compound remaining and measured after 120 mins by LC-MS/MS analysis; details: 2 h
[10] = rat, microsomes, 2 h, 3 µM
[11] = MRT in Wistar rat at 1 mg/kg, po and measured upto 24 hrs; type: ADME, organism-based; details: plasma, 3 mg/kg, in the assay text read “3 mg/kg” for “1 mg/kg”
Procedure, shortened: (§1)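 Fasted male Wistar rats (RccHan:WIST), 6–10 weeks old at acclimation, three per group. Dosing was 0.5 mg/kg i.v. in DMSO:20% HPBCD (10:90), or 1, 3 and 10 mg/kg by oral gavage in DMSO:Kolliphor EL:PBS (15:15:70). Jugular blood was taken at 0.083–24 h (stated for i.v.) into heparin, and plasma was frozen at −70 °C. Parameters came from non-compartmental analysis.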

[12] = Stability in mouse plasma assessed as half life and measured after 120 mins by LC-MS/MS analysis; details: 2 h
[13] = simulated gi fluid, pH 6, 2 h
[14] = Cmax in Wistar rat plasma at 10 mg/kg, po and measured after 2 hrs; type: ADME, organism-based; parameters: time 2 hrs, dose 10 mg/kg, route po; details: in vivo; procedure, shortened: as §1
[15] = Stability in human plasma assessed as compound remaining and measured after 120 mins by LC-MS/MS analysis; details: 2 h
[16] = Half life in Wistar rat at 0.5 mg/kg, iv and measured upto 24 hrs; type: ADME, organism-based; details: in vivo; procedure, shortened: as §1
[17] = Protein binding in rat plasma assessed as bound fraction at 10 uM and measured for 5 hrs by LC-MS/MS based dialysis analysis
[18] = Microsomal stability in human liver microsomes assessed as parent compound remaining at 3 uM incubated for 120 mins by LC-MS/MS analysis; details: 2 h
[19] = Permeability across apical to basolateral side in human Caco-2 cells assessed as compound recovery at 10 uM measured upto 120 mins by LC-MS/MS analysis; type: ADME, cell-based; details: caco-2, 2 h
[20] = human, microsomes, 2 h, 3 µM
[21] = Clearance in Wistar rat plasma at 10 mg/kg, po and measured upto 24 hrs; type: ADME, organism-based; procedure, shortened: as §1
[22] = Microsomal stability in mouse liver microsomes assessed as parent compound remaining at 3 uM incubated for 120 mins by LC-MS/MS analysis; details: 2 h
in vivo [23] = details: Wistar, rat, po, 3 mg/kg
[24] = Permeability across basolateral to apical side in human Caco-2 cells assessed as compound recovery at 10 uM measured upto 120 mins by LC-MS/MS analysis; type: ADME, cell-based; details: caco-2, 2 h
in vivo [25] = details: Wistar, rat, po, 10 mg/kg
[26] = Stability in rat plasma assessed as half life and measured after 120 mins by LC-MS/MS analysis; details: 2 h
[27] = Stability in mouse plasma assessed as compound remaining and measured after 120 mins by LC-MS/MS analysis; details: 2 h
[28] = Clearance in Wistar rat plasma at 1 mg/kg, po and measured upto 24 hrs; type: ADME, organism-based; procedure, shortened: as §1
[29] = Half life in Wistar rat at 3 mg/kg, po and measured upto 24 hrs; details: in vivo
[30] = Clearance in Wistar rat assessed as parent compound remaining at 3 mg/kg, po and measured upto 24 hrs; type: ADME, organism-based; details: in vivo; procedure, shortened: as §1
[31] = target: Voltage-gated inwardly rectifying potassium channel KCNH2 (Homo sapiens, UniProt Q12809); assay: Inhibition of human ERG stably transfected in HEK293 cells incubated for 2 hrs by TAMRA fluorescence polarization assay
[32] = Microsomal stability in rat liver microsomes assessed as parent compound remaining at 3 uM incubated for 120 mins by LC-MS/MS analysis; details: 2 h
[33] = Stability of the compound in simulated intestinal fluid at pH 6 to 8 assessed as compound remaining at 120 mins by LC-MS/MS analysis; details: simulated gi fluid, pH 6, 2 h
[34] = Tmax in Wistar rat plasma at 1 to 10 mg/kg, po and measured after 2 hrs; type: ADME, organism-based; details: dose 1-10 mg/kg; procedure, shortened: as §1
[35] = Stability in human plasma assessed as half life and measured after 120 mins by LC-MS/MS analysis; details: 2 h
Cytochrome P450 1A2 = target: T2, Cytochrome P450 1A2 (Homo sapiens, UniProt P05177); assay: Inhibition of CYP1A2 in human liver Microsome using phenacetin as substrate in presence of NADPH by LC-MS/MS analysis
T2 sequence (P05177 whole entry): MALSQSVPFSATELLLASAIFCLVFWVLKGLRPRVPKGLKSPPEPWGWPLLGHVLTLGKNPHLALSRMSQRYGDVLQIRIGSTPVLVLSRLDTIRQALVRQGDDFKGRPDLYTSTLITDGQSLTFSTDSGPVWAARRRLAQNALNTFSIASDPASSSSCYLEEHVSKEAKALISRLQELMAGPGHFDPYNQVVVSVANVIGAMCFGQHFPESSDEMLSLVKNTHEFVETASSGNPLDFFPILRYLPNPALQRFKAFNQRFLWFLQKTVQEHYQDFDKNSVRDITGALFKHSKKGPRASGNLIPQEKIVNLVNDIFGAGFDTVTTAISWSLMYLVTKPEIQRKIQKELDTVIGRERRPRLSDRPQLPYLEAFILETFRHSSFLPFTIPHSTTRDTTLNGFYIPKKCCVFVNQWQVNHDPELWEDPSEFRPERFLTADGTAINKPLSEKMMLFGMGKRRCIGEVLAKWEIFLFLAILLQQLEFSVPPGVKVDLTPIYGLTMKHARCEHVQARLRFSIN

[36] = target: Cytochrome P450 1A2 (Homo sapiens) (UniProt P05177)
[37] = mouse, microsomes, 2 h, 3 µM
[38] = Clearance in Wistar rat plasma at 3 mg/kg, po and measured upto 24 hrs; type: ADME, organism-based; procedure, shortened: as §1
[39] = Half life in Wistar rat at 10 mg/kg, po and measured upto 24 hrs; details: in vivo
[40] = target: Cytochrome P450 1A2 (Homo sapiens) (UniProt P05177); remark: listed apart in the source
[41] = Aqueous solubility of compound at pH 7.4 by PDA spectrophotometric analysis; details: buffer
[42] = target: 5-hydroxytryptamine receptor 2B (Homo sapiens, UniProt P41595); assay: Displacement of [3H]-LSD from human 5HT2B expressed in human HEK293 cell membrane incubated for 90 mins by radioligand binding assay; type: cell membranes
Procedure, shortened: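 Off-target panel run by the NIMH PDSP. Each derivative was first screened at 10 μM in radioligand binding.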

Adenosine receptor A3 = target: T3, Adenosine receptor A3 (Homo sapiens, UniProt P0DMS8)
T3 sequence (P0DMS8 whole entry): T1 sequence (whole entry)

Cytochrome P450 2D6 = Cytochrome P450 2D6 (Homo sapiens, UniProt P10635); assay: Inhibition of CYP2D6 in human liver Microsome using dextromethorphan as substrate in presence of NADPH by LC-MS/MS analysis
[43] = Inhibition of CYP2C9 in mouse liver Microsome using phenacetin as substrate in presence of NADPH by LC-MS/MS analysis
[44] = Inhibition of CYP2C9 in rat liver Microsome using phenacetin as substrate in presence of NADPH by LC-MS/MS analysis

Sigma intracellular receptor 2, sequence (Q5BJF2 whole entry): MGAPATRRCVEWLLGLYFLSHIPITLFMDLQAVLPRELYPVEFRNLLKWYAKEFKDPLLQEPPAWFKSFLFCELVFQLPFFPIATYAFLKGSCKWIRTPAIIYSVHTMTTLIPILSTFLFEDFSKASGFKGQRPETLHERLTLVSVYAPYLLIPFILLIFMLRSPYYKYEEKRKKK
Sigma non-opioid intracellular receptor 1, sequence (Q99720 whole entry): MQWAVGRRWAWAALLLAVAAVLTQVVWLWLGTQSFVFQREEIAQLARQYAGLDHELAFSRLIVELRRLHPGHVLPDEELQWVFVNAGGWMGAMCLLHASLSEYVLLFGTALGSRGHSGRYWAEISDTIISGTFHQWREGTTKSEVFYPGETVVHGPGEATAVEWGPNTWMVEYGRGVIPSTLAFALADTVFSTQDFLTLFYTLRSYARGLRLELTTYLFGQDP
D(3) dopamine receptor, sequence (P35462 whole entry): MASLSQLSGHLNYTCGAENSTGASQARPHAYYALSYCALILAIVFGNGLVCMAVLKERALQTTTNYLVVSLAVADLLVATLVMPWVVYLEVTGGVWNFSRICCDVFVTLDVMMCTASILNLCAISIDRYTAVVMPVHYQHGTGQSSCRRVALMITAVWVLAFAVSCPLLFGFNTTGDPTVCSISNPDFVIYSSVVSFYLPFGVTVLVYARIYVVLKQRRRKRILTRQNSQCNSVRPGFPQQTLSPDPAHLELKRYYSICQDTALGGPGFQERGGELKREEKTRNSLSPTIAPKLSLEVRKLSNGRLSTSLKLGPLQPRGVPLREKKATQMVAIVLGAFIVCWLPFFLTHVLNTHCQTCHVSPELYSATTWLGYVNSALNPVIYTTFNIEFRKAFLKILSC
Voltage-gated inwardly rectifying potassium channel KCNH2, sequence (Q12809 whole entry): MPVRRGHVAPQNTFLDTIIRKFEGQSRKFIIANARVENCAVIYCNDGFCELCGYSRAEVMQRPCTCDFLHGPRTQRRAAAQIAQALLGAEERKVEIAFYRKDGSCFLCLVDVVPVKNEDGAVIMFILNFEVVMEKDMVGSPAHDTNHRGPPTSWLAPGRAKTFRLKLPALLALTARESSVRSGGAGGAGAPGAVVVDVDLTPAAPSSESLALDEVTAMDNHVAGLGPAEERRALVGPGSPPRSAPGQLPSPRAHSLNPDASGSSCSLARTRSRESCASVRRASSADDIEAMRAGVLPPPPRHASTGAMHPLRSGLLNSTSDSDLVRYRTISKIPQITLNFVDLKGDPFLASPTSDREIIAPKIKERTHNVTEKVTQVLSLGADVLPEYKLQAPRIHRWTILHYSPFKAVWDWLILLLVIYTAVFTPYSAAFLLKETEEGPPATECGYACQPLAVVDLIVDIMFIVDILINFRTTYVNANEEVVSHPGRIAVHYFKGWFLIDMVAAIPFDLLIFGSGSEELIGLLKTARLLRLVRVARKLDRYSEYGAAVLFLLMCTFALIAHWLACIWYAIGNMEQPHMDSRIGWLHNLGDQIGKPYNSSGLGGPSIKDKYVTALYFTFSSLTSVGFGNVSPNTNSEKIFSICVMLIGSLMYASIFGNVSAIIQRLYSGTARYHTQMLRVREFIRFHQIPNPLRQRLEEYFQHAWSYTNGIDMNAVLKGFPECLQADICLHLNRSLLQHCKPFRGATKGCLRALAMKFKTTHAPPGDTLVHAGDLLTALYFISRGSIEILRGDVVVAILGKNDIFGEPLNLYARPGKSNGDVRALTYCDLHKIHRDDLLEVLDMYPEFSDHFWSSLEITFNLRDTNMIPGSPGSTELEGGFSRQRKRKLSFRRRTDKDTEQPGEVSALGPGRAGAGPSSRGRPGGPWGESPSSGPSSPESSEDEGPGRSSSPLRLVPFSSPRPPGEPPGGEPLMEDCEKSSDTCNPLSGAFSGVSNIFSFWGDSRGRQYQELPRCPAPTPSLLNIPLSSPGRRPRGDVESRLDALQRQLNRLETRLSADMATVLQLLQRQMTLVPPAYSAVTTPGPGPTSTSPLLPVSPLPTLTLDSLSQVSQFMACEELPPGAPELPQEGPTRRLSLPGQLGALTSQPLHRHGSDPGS
Sodium-dependent dopamine transporter, sequence (Q01959 whole entry): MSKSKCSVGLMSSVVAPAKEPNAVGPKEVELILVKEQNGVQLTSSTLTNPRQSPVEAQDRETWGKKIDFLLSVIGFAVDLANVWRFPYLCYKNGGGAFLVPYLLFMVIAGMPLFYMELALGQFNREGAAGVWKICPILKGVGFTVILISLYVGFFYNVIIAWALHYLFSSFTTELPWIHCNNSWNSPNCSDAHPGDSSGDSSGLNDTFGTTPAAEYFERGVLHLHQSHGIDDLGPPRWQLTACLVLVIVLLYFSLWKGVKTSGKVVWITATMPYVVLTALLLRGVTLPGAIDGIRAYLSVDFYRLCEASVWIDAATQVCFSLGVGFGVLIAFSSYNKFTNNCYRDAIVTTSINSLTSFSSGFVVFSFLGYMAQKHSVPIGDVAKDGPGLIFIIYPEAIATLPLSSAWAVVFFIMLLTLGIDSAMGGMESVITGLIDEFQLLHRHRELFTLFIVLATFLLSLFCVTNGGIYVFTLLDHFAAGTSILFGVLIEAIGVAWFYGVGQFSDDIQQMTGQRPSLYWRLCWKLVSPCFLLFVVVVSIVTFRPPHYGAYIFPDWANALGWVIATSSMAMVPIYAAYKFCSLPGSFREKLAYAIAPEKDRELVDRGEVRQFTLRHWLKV
Mu-type opioid receptor, sequence (P35372 whole entry): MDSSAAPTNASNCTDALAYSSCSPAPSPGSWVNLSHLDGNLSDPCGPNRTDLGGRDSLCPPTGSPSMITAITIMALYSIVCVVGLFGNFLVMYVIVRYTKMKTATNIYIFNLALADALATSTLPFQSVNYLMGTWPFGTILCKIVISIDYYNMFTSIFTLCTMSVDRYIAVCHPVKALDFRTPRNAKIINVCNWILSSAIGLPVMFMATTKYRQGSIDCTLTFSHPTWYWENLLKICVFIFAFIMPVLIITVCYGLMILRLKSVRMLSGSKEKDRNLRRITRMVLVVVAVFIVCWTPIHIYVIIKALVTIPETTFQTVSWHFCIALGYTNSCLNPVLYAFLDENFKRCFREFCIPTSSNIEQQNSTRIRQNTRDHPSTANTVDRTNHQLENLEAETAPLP
Cytochrome P450 2D6, sequence (P10635 whole entry): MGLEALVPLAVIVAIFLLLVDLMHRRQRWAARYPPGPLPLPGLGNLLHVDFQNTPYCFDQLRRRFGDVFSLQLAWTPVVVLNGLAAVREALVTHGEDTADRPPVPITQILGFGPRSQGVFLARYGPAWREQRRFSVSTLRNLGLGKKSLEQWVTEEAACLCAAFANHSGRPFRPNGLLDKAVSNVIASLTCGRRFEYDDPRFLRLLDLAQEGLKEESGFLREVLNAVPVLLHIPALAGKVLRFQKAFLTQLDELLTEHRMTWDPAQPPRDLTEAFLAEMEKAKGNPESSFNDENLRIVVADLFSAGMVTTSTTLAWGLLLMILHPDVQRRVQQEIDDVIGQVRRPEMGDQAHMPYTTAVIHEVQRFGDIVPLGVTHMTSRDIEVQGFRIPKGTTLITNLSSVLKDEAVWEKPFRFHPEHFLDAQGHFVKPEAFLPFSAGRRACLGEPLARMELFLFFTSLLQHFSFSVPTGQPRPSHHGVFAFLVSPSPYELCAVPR
5-hydroxytryptamine receptor 2B, sequence (P41595 whole entry): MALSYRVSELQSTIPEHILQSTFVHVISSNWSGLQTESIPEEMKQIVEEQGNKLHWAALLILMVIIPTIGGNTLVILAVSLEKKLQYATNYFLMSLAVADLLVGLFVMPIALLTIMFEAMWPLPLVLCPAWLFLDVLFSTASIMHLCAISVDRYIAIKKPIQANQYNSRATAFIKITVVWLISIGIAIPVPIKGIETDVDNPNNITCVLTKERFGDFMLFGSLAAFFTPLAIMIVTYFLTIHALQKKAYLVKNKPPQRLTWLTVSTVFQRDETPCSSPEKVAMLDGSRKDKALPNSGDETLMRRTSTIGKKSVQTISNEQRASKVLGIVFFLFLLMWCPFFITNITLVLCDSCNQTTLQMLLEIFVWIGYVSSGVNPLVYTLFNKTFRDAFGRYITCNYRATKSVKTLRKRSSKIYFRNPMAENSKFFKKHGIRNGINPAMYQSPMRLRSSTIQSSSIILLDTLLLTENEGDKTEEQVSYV
Translocator protein, sequence (P30536 whole entry): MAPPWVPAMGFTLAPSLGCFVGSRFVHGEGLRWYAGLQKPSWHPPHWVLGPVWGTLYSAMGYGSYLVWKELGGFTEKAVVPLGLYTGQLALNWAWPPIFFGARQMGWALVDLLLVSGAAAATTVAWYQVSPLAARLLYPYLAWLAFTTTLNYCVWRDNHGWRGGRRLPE

## Clc1ccc(Nc2nc3ccccc3c3[nH]c(C4CCCCCCCCCCC4)nc23)cc1Cl
D(3) dopamine receptor
  pKi: 5.12

## COc1ccc2[nH]c([S+]([O-])Cc3ncc(C)c(OC)c3C)nc2c1 (stereo unspecified) [OMEPRAZOLE]
[1]
  Stability: 0%
[2]
  t1/2: 0.255 h

## CCCC(CCC)c1nc2c(Nc3ccc(I)cc3)nc3ccccc3c2[nH]1
[3]
  pKi: 6.05
Translocator protein
  pKi: 6.91

## Clc1ccc(Nc2nc3ccccc3c3[nH]c(C4CC5C=CC4CC5)nc23)cc1Cl (racemic)
[4]
  Activity: 100%

## Clc1ccc(Nc2nc3ccccc3c3[nH]c([C@@H]4C[C@@H]5CCC[C@@H](C5)C4)nc23)cc1Cl
[5]
  pKi: 6.33
Mu-type opioid receptor
  pKi: 5.14

## CC(=O)CC(c1ccccc1)c1c(O)c2ccccc2oc1=O (stereo unspecified) [WARFARIN]
[6]
  PPB: 96.3%
[7]
  PPB: 83.6%

## Clc1ccc(Nc2nc3ccccc3c3[nH]c(C4CCCCCCCC4)nc23)cc1Cl
[3]
  pKi: 6.04
[8]
  pKi: 5.29

## Clc1ccc(Nc2nc3ccccc3c3[nH]c(C4CCC=CCC4)nc23)cc1Cl
[9]
  Stability: 88.7%
[10]
  t1/2: 1.17 h
[11]
  MRT: 3.98 h
[12]
  t1/2: 11.6 h
[13]
  t1/2: 9.55 h
[14]
  Cmax: 1780 ng/mL
[3]
  pKi: 6.24
[15]
  Stability: 69.7%
[16]
  t1/2: 2.38 h
[17]
  PPB: 99.1%
[18]
  Stability: 81.2%
[1]
  Stability: 69.1%
[19]
  permeability: 48.1%
[20]
  t1/2: 3.33 h
[21]
  CL/F: 16.2 mL/min/kg
[8]
  pKi: 5.33
[22]
  Stability: 76.4%
In vivo [23]
  bioavailability at 24 h: 28.7%
[24]
  permeability: 78%
In vivo [25]
  bioavailability at 24 h: 47.5%
[26]
  t1/2: 9.67 h
[27]
  Stability: 83.5%
[28]
  CL/F: 7.45 mL/min/kg
[29]
  t1/2: 1.29 h
[30]
  remaining at 24 h: 50%
[31]
  pIC50: 5.22
[32]
  Stability: 52.1%
[33]
  Stability: 100%
[34]
  Tmax: 2 h
[35]
  t1/2: 2.65 h
[2]
  t1/2: 3.4 h
Cytochrome P450 1A2
  pIC50: 5.16
[36]
  pIC50: 5.16
[37]
  t1/2: 3.23 h
[38]
  CL/F: 26.3 mL/min/kg
[39]
  t1/2: 2.6 h
[40]
  pIC50: 5.16
[41]
  solubility: 0.39 µg/mL (≈ 0.921 µM)

## CCCC(CCC)c1nc2c(Nc3ccc(Cl)c(Cl)c3)nc3ccccc3c2[nH]1
[42]
  pKi: 5.87
[3]
  pKi: 5.87
[8]
  pKi: 5.83

## Clc1ccc(Nc2nc3ccccc3c3[nH]c(C4CCCCC4)nc23)cc1Cl
Adenosine receptor A3
  pKi: 5.70

## Clc1ccc(COC(Cn2ccnc2)c2ccc(Cl)cc2Cl)c(Cl)c1 (stereo unspecified) [MICONAZOLE]
Cytochrome P450 2D6
  pIC50: 5.79
[43]
  pIC50: 4.42
[44]
  pIC50: 4.42
Cytochrome P450 1A2
  pIC50: 5.34
[36]
  pIC50: 5.34
[40]
  pIC50: 5.34

## Clc1ccc(Nc2nc3ccccc3c3[nH]c(C4CCCCCCCCCC4)nc23)cc1Cl
D(3) dopamine receptor
  pKi: 5.28

## COc1ccc([C@@H]2Sc3ccccc3N(CCN(C)C)C(=O)[C@@H]2OC(C)=O)cc1 [DILTIAZEM]
[9]
  Stability: 83.9%

## Ic1ccc(Nc2nc3ccccc3c3[nH]c(C4CCCCC4)nc23)cc1
D(3) dopamine receptor
  pKi: 6.07

## CCN(CC)CCOC(=O)c1ccc(N)cc1 [PROCAINE]
[12]
  t1/2: 0.00183 h
[15]
  Stability: 0%
[27]
  Stability: 0%
